Screening results from PubChem BioAssay.
Hits are enriched below; roughly 1.2% of the tested compounds scored in any of these assays.
S1P3 antagonist – S1P3 receptor antagonists, primary screen, cell-based; CHO S1P3 NFAT-BLA reporter, FRET fluorescence, antagonist mode; Sphingosine 1-phosphate receptor 3 (Homo sapiens), Q99500; 170,000 tested, 0.27% active; inhibition, % at 4.98 µM;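 active = inhibition above the plate cutoff, the mean inhibition of test wells on that plate plus 3 SD, cut at about 28% in these data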;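 note: cells challenged with S1P at its EC80 of 0.8 µM; blue over green emission ratio from cleaved BLA substrate after 4 h stimulation; 0% = S1P-stimulated wells and 100% = unstimulated DMSO-only wells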
Efa HMGR inh – inhibitors of E. faecalis class II HMGR, primary screen, biochemical, Enterococcus faecalis. purified E. faecalis HMGR, NADPH absorbance 340 nm kinetic. inhibition, % at 10 µM. 190,000 tested, 0.41% active. HMG-CoA reductase (Enterococcus faecalis, mvaE);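 active = inhibition above a set limit, the median over all tested compounds plus 3 SD, cut at about 9.5% in these data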;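 note: enzyme runs in reverse so mevalonate oxidation gives rising NADPH absorbance; 0% = complete reaction with DMSO and 100% = background rate lacking mevalonate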
Rad51 HR inh – human RAD51 strand exchange inhibitors, primary screen, biochemical, fluorescence | 200,000 tested, 0.085% active | hRad51 DNA strand exchange, fluorescence dequenching | DNA repair protein RAD51 homolog 1 (Homo sapiens), Q06609 | inhibition, % at 10 µM;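 active = inhibition above 40% at the single screening dose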;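 note: 0% = DMSO control wells and 100% = blanks with heterologous ssDNA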
Target sequence (Q06609 whole entry, looked up): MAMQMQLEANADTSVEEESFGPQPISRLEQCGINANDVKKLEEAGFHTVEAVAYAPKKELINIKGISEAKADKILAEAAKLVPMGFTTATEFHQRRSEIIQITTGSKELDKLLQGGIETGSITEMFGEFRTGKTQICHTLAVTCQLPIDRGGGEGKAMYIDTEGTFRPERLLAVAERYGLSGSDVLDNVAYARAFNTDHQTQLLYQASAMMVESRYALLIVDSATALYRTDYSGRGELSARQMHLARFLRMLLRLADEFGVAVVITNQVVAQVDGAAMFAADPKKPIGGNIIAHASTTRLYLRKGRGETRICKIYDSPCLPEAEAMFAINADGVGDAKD
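Material: Human Rad51 nucleoprotein filaments preassembled on unlabelled ssDNA | Also added: Labelled 47-mer dsDNA for strand exchange | Dosing: Single dose, 10 µM final compound | Schedule: 30-min compound preincubation and 15-min exchange, both room temperature | Technique: Fluorescence dequenching at 485/520 nm | Measure: Percent inhibition relative to plate controls and blanks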
S1P4 agonist – S1P4 receptor agonists, primary screen, cell-based; Sphingosine 1-phosphate receptor 4 (Homo sapiens), O95977; S1P4-expressing cell line, agonist reporter assay; activation, % at 4.98 µM; 220,000 tested, 0.35% active; in the data active = activation above about 11%;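 note: 0% = DMSO vehicle and 100% = reference agonist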
S1P4 antagonist – S1P4 receptor antagonists, primary screen, cell-based; Sphingosine 1-phosphate receptor 4 (Homo sapiens), O95977; S1P4-expressing cells, antagonist mode, reporter read-out; inhibition, % at 4.98 µM; 220,000 tested, 0.26% active; AID 1510, 2009; in the data active = inhibition above about 29%;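 note: 0% = wells stimulated with agonist and 100% = vehicle wells without agonist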
Biofilm kill mix – clotrimazole potentiators killing C. albicans biofilm, primary screen, 4-compound mixtures. C. albicans biofilm persisters + clotrimazole, fluorescence viability; primary screen in compound mixtures of four per well. inhibition, % at 7.6 µM. 120,000 tested, 0.02% active;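 active = inhibition above 30.3% in the primary screen of four-compound pools, then above 30% when the compound was retested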;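 note: compounds exposed to preformed 24 h biofilms for 48 h; 0% = untreated biofilm control and 100% = clotrimazole plus chlorhexidine kill blank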
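Assay system: C. albicans biofilms / Medium: RPMI/MOPS medium, pH 7.0 / Schedule: biofilm formation 24 h, compound exposure 48 h, 37 °C / Measured by: Alamar Blue fluorescence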
S1P4 antag conf – S1P4 receptor antagonists, human, confirmation, cell-based; shares compounds with S1P4 antagonist; S1P4-expressing cell line, antagonist mode, reporter read-out; inhibition, % at 4.98 µM; 520 tested, 71% active; AID 1524, 2009; in the data active = inhibition above about 30%
S1P1 antag – S1P1 receptor antagonists, human, counter-screen for S1P4 antagonist project, cell-based. shares compounds with S1P4 antagonist. cell-based S1P1 antagonist counterscreen, inhibition. inhibition, % at 4.98 µM. 520 tested, 37% active. AID 1564, 2009; in the data active = inhibition above about 40%;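 note: receptor stimulated with S1P near its EC80; 0% = agonist stimulated wells and 100% = vehicle only wells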
An asterisk follows results filed as active.

How did c1cnc(Oc2ccc(-c3nnco3)cc2)cn1 do in these assays?
S1P3 antagonist: -33.4; Efa HMGR inh: -4.8; Rad51 HR inh: 4.0; S1P4 agonist: 0.7; S1P4 antagonist: 36.9*; S1P4 antag conf: 4.1; S1P1 antag: 26.8

What do the screens show for `O=C(Cn1ncc(Cl)c(Cl)c1=O)N1CCN(Cc2ccccc2)CC1`?
S1P3 antagonist: -13.7; Efa HMGR inh: 3.1; Rad51 HR inh: 5.1; S1P4 agonist: -2.5; S1P4 antagonist: 71.1*; Biofilm kill mix: 17.2; S1P4 antag conf: 118.0*; S1P1 antag: 60.6*

Results for O=C(CCCn1c(=S)[nH]c2ccc(Br)cc2c1=O)N1CCN(c2ccccn2)CC1 ?
Efa HMGR inh: -0.3; Rad51 HR inh: 3.9; S1P4 agonist: -1.8; S1P4 antagonist: 6.2

What do the screens show for `Cn1c2c(c(=O)n(C)c1=O)C(C(F)(F)F)(C(F)(F)F)N=C(c1ccc(Cl)cc1)N2`?
Efa HMGR inh: -1.6; Rad51 HR inh: 4.7; S1P4 agonist: 0.8; S1P4 antagonist: 51.4*; S1P4 antag conf: 21.4; S1P1 antag: -19.2

What do the screens show for `O/N=C(/CN(O)/C=C1/C=CC=N1)c1cccs1`?
S1P3 antagonist: -12.7; Efa HMGR inh: -3.3; Rad51 HR inh: 0.4; S1P4 agonist: 0.0; S1P4 antagonist: -2.9

Results for CCC(=O)Nc1ccc(C(=O)CSc2nnc(-c3cccnc3)o2)cc1 ?
S1P3 antagonist: 16.4; Efa HMGR inh: -2.8; Rad51 HR inh: 1.6; S1P4 agonist: 3.4; S1P4 antagonist: -8.0

Results for O=C(OCc1ccccn1)c1ccc(COc2ccccc2Cl)o1 ?
Efa HMGR inh: 0.7; Rad51 HR inh: -1.9; S1P4 agonist: 1.0; S1P4 antagonist: -16.9

What do the screens show for `CCOc1ccc(-n2c3nc4ccccc4nc3c3c(=O)n(Cc4ccco4)cnc32)cc1`?
S1P4 agonist: 0.3; S1P4 antagonist: -2.1

How did Cn1nc(C(F)(F)F)c(C(=O)Nc2ccc(C(F)(F)F)cc2)c1Cl do in these assays?
Efa HMGR inh: -6.7; Rad51 HR inh: -1.4; S1P4 agonist: 1.4; S1P4 antagonist: 1.5

How did Cc1cc2c(c(N3CCOCC3)n1)C(=O)OC2 do in these assays?
Efa HMGR inh: -4.0; Rad51 HR inh: -15.7; S1P4 agonist: -0.5; S1P4 antagonist: 35.5*; S1P4 antag conf: -3.3; S1P1 antag: -1.1

How did Cc1cc(NC(=O)c2ccccc2-c2ccccc2)ccc1Br do in these assays?
S1P3 antagonist: -0.9; Efa HMGR inh: -8.3; Rad51 HR inh: -1.1; S1P4 agonist: -0.9; S1P4 antagonist: 37.0*; Biofilm kill mix: 4.2; S1P4 antag conf: 31.6*; S1P1 antag: 13.8

What do the screens show for `O=C1c2cccc3c([N+](=O)[O-])ccc(c23)C(=O)N1c1ccccn1`?
Efa HMGR inh: -5.7; Rad51 HR inh: -15.3; S1P4 agonist: -3.0; S1P4 antagonist: 104.7*; S1P4 antag conf: 112.8*; S1P1 antag: 151.2*

Results for O=C(Nc1ccccc1-c1ccccc1NC(=O)c1ccco1)c1ccco1 ?
Efa HMGR inh: -5.0; Rad51 HR inh: 2.7; S1P4 agonist: 2.1; S1P4 antagonist: 2.2; Biofilm kill mix: 9.7

How did CC(/C=C(\NC(=O)c1ccccc1)C(=O)N=Nc1c(O)[nH]c2ccc(C)cc12)=C\c1ccccc1 do in these assays?
Efa HMGR inh: -7.4; Rad51 HR inh: 1.0; S1P4 agonist: -3.7; S1P4 antagonist: 35.4*; S1P4 antag conf: 17.9; S1P1 antag: 21.8
